Reference: ChEMBL document CHEMBL1144097, “Triterpene trimers from Maytenus scutioides: cycloaddition compounds?” (J Nat Prod, 1999)
The source made the active and inactive calls.

Assays:
HEp-2 = assay: Cytotoxicity against human Hep2 cells upto 40 ug/mL by MTT reduction assay; type: functional, cell-based
Outline: (§1)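 Cells were grown as monolayers in DMEM with 10% newborn calf serum and 1% penicillin-streptomycin mixture. They were kept at 37 °C, 5% CO2 and 90% humidity. Viability was read by colorimetric MTT reduction.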

Salmonella sp. = assay: Antibacterial activity against Salmonella sp. CECT 456 upto 40 ug/mL by disk diffusion test; type: functional, organism-based
Outline: (§2)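 Agar disk diffusion test. Bacterial strains were maintained on Nutrient Agar and the Candida albicans yeast on Sabouraud Agar, both at 37 °C.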

Proteus mirabilis = assay: Antibacterial activity against Proteus mirabilis CECT 170 upto 40 ug/mL by disk diffusion test; type: functional, organism-based; outline: as §2
Priestia megaterium = assay: Antibacterial activity against Bacillus megaterium CECT 44 upto 40 ug/mL by disk diffusion test; type: functional, organism-based; outline: as §2
[1] = tested on: Staphylococcus epidermidis; assay: Antibacterial activity against Staphylococcus epidermidis CECT 232 upto 40 ug/mL by disk diffusion test; type: functional, organism-based; outline: as §2
Pseudomonas aeruginosa = assay: Antibacterial activity against Pseudomonas aeruginosa AK 958 upto 40 ug/mL by disk diffusion test; type: functional, organism-based; outline: as §2
Hafnia alvei = assay: Antibacterial activity against Enterobacter hafniae CECT 400 upto 40 ug/mL by disk diffusion test; type: functional, organism-based; outline: as §2
Paenibacillus alvei = assay: Antibacterial activity against Bacillus alvei CECT 2 upto 40 ug/mL by disk diffusion test; type: functional, organism-based; outline: as §2
[2] = tested on: Staphylococcus saprophyticus; assay: Antibacterial activity against Staphylococcus saprophyticus CECT 235 upto 40 ug/mL by disk diffusion test; type: functional, organism-based; outline: as §2
Micrococcus luteus = assay: Antibacterial activity against Micrococcus luteus CECT 241 upto 40 ug/mL by disk diffusion test; type: functional, organism-based; outline: as §2
HeLa = assay: Cytotoxicity against human HeLa cells upto 40 ug/mL by MTT reduction assay; type: functional, cell-based; outline: as §1
Staphylococcus warneri = assay: Antibacterial activity against Staphylococcus warneri CECT 236 upto 40 ug/mL by disk diffusion test; type: functional, organism-based; outline: as §2
Bacillus cereus = assay: Antibacterial activity against Bacillus cereus CECT 496 upto 40 ug/mL by disk diffusion test; type: functional, organism-based; outline: as §2
Staphylococcus = assay: Antibacterial activity against Staphylococcus albus SAB C1 upto 40 ug/mL by disk diffusion test; type: functional, organism-based; outline: as §2
Candida albicans = assay: Antifungal activity against Candida albicans UBC 1 upto 40 ug/mL by disk diffusion test; type: functional, organism-based; outline: as §2
Bacillus pumilus = assay: Antibacterial activity against Bacillus pumilus CECT 29 upto 40 ug/mL by disk diffusion test; type: functional, organism-based; outline: as §2
Salmonella typhimurium = assay: Antibacterial activity against Salmonella Typhimurium UBC 2 upto 40 ug/mL by disk diffusion test; type: functional, organism-based; details: Salmonella enterica subsp. enterica serovar Typhimurium; outline: as §2
Klebsiella pneumoniae = assay: Antibacterial activity against Klebsiella pneumoniae CECT 367 upto 40 ug/mL by disk diffusion test; type: functional, organism-based; outline: as §2
Staphylococcus aureus = assay: Antibacterial activity against Staphylococcus aureus ATCC 6538 upto 40 ug/mL by disk diffusion test; type: functional, organism-based; outline: as §2
Bacillus subtilis = assay: Antibacterial activity against Bacillus subtilis CECT 39 upto 40 ug/mL by disk diffusion test; type: functional, organism-based; outline: as §2
Escherichia coli = assay: Antibacterial activity against Escherichia coli CECT 99 upto 40 ug/mL by disk diffusion test; type: functional, organism-based; outline: as §2

Measured: Activity

COC(=O)[C@]1(C)CC[C@]2(C)CC[C@]3(C)C4=CC=C5C(=CC(=O)[C@@]6(O)Oc7c(cc8c(c7C)[C@H]7Oc9c(cc%10c(c9C)CCC9[C@@]%10(C)CC[C@@]%10(C)[C@@H]%11C[C@](C)(C(=O)OC)CC[C@]%11(C)CC[C@]9%10C)O[C@H]7C7[C@@]8(C)CC[C@@]8(C)[C@@H]9C[C@](C)(C(=O)OC)CC[C@]9(C)CC[C@]78C)O[C@@]56C)[C@]4(C)CC[C@@]3(C)[C@@H]2C1 (stereo partly specified)
inactive: HEp-2 | Salmonella sp. | Proteus mirabilis | Priestia megaterium | [1] | Pseudomonas aeruginosa | Hafnia alvei | Paenibacillus alvei | [2] | Micrococcus luteus | HeLa | Staphylococcus warneri | Bacillus cereus | Staphylococcus | Candida albicans | Bacillus pumilus | Salmonella typhimurium | Klebsiella pneumoniae | Staphylococcus aureus | Bacillus subtilis | Escherichia coli
